Laboratory results as given in PubChem BioAssay.
Inconclusive results are not listed. Active and inactive are the calls of the source.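 How the source made its calls, unless noted: active means inhibition over a set limit, the all-compound mean plus 3 SD, in both replicate runs; inconclusive means over that limit in just one replicate run; inactive means at or under that limit in both runs.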

How the values were obtained:
[1] = S. cerevisiae growth inhibition in permissive medium (OD615), pilot counter-assay for S. cerevisiae lifespan shortening project, permissive growth control (AID 705;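 active means growth inhibition above 25% in both replicates, a cutoff set 3 SD above the mean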); settings: OD615, 24 h, at 10 µM, stronger effect = higher value
Outline: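 Material: engineered DeaD yeast; compound dosing: one dose 10 µM, DMSO 0.25% final; measure: yeast growth inhibition indicated by reduced 24 h OD615; detection: OD615 turbidity read; incubation: cells pre-grown 4 h, then 24 h compound exposure, 30 °C humidified; medium: permissive synthetic complete medium with raffinose and galactose carbon sources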

[2] = S. cerevisiae growth inhibition in restrictive medium, OD615, pilot screen, restrictive growth control, yeast lifespan reduction project (AID 706;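 active means growth inhibition above a set limit, 3 SD over mean compound inhibition, in both replicates, cut at about 43% in these data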;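 further: modified DeaD lifespan yeast strain shifted to restrictive glucose medium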); settings: OD615, 48 h, at 10 µM, stronger effect = higher value
Outline: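 material = engineered S. cerevisiae DeaD strain | medium = glucose-based CSMM-D restrictive medium | times = 4 h pre-incubation, 48 h exposure at 30 °C | technique = OD615 absorbance reading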

[3] = doxorubicin toxicity protection in MRP-1 cells – H69AR cells, CellTiter-Glo, duplicate, MRP-1 activator project, pilot screen (AID 807;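 active means viability increase at or above a cutoff of the median across tested compounds plus 3 SD, cut at about 8.5% in these data, passing the limit was not always enough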;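 further: compound pretreatment 18-22 h then 72 h combined with doxorubicin; 0% = doxorubicin alone and 100% = vehicle without doxorubicin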); settings: H69AR viability with doxorubicin, CellTiter-Glo luminescence; at 10 µM; stronger effect = higher value
[4] = viability of HCT116 without oncogenic beta-catenin – human colon tumor cells, pilot screen (AID 823;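 active means cell viability at or below a set limit in both duplicate runs, the limit being the all-compound median minus 4 SD, cut at about 23% in these data, passing the limit was not always enough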;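 further: 0% = wells killed by 20 µM Hyamine and 100% = untreated DMSO cell wells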); settings: HCT116 beta-catenin knockout viability, CellTiter-Glo, 60 h; at 10 µM; stronger effect = lower value
[5] = viability of PTEN-null HCT116 cells – cell-based, HCT116 clonal line, CellTiter-Glo, pilot screen (AID 824;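 active means viability at or below 27.92% in each of two runs, the all-compound median minus 4 SD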;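 further: 0% = 20 µM Hyamine control and 100% = vehicle cell control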); settings: HCT116 PTEN-deleted viability, 60 h, at 10 µM, stronger effect = lower value
[6] = RAM pathway blockade in budding yeast – dse1pr::URA3 reporter, 5-FOA selection, pilot screen (AID 869);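 further: 0% = DMSO wells with no growth and 100% = 10 µM 1-NA-PP1 with full growth; RAM network block rescues cells from 5-FOA so hits raise OD615 growth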; settings: S. cerevisiae dse1pr::URA3 5-FOA growth, OD615, 2 d, at 10 µM, stronger effect = higher value
[7] = RAM signaling pathway blockade in yeast – S. cerevisiae, Pdr1DBD-CYC8 efflux-inhibited sensitized strain, primary screen (AID 1298;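 active means RAM network inhibition above 8.4% in each of two replicates, 3 SD over the compound average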;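 further: 0% = DMSO untreated cells without growth and 100% = 10 µM 1-NA-PP1 full growth; higher means more yeast growth rescued from 5-FOA killing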); settings: S. cerevisiae cbk1-as DSE1-URA3 strain, 5-FOA growth OD615, 2 d; at 50 µM; stronger effect = higher value

O=c1cccc2n1CC1CC2CN(C(c2ccccc2)c2sc3ncnn3c2O)C1 (centres undefined)
inactive: growth inhibition [1] 4.58% | growth inhibition [2] 3.32% | viability increase [3] -1.49% | viability [4] 93.8% | viability [5] 96.8% | inhibition [6] 1.01% | RAM network inhibition [7] 1.32%

CC(C)CC1C(C#N)=C(N)Oc2c1c(=O)oc1ccccc21 (centres undefined)
inactive: growth inhibition [1] -12.7% | growth inhibition [2] -16.4% | viability increase [3] -0.17% | viability [4] 102% | viability [5] 99.8% | inhibition [6] 1.71% | RAM network inhibition [7] 8.07%

CC12CN3CC(C)(CN(C1)P3(=O)Oc1ccccc1)C2=O (centres undefined)
inactive: growth inhibition [1] -3.04% | growth inhibition [2] -8.29% | viability increase [3] -0.06% | viability [4] 101% | viability [5] 97.9% | inhibition [6] 2.22% | RAM network inhibition [7] 3.62%

O=C(O)C1CSC(c2cccnc2)N1 (centres undefined)
inactive: growth inhibition [1] -3.98% | growth inhibition [2] -8.32% | viability increase [3] -1.05% | viability [4] 99.3% | viability [5] 106% | inhibition [6] 3.04% | RAM network inhibition [7] 2.35%

COP(=S)(OC)SCN1C(=O)c2ccccc2C1=O
inactive: growth inhibition [1] 14% | growth inhibition [2] 26.2% | viability increase [3] -4.23% | viability [4] 94.2% | viability [5] 84.9% | inhibition [6] 1.48% | RAM network inhibition [7] 3.76%

CN(C)C(=O)Oc1ccc(OC(=O)N(C)C)cc1
inactive: growth inhibition [1] 1.07% | growth inhibition [2] -14.3% | viability increase [3] 0.6% | viability [4] 104% | viability [5] 99.5% | inhibition [6] 1.02% | RAM network inhibition [7] -0.32%

CC(CO)(CO)N=Cc1c(O)n(-c2cccc3ccccc23)c(=O)[nH]c1=O
inactive: growth inhibition [1] -9.27% | growth inhibition [2] -18.2% | viability increase [3] -1.01% | viability [4] 95.8% | viability [5] 99% | inhibition [6] 0.52% | RAM network inhibition [7] 4.06%

CCCOC(=O)COc1cc(C)cc2oc(=O)c3c(c12)CCC3
inactive: growth inhibition [1] -10.1% | growth inhibition [2] -13.8% | viability increase [3] 1.68% | viability [4] 88% | viability [5] 86.1% | inhibition [6] 1.03% | RAM network inhibition [7] 4.39%

CN(C)c1ccc(CN2CC=C(c3ccc(F)cc3)CC2)cc1
inactive: growth inhibition [1] -15.2% | growth inhibition [2] -10.7% | viability increase [3] -2.99% | viability [4] 86.6% | viability [5] 96.5% | inhibition [6] 1.31% | RAM network inhibition [7] 1.92%

Cc1ccc2c(c1)C1CN(C)CCC1N2C(=O)Cn1nnc(-c2ccccc2F)n1 (centres undefined)
inactive: growth inhibition [1] 6.06% | growth inhibition [2] -9.18% | viability increase [3] -5.58% | viability [4] 85.2% | viability [5] 83.8% | inhibition [6] 0.18% | RAM network inhibition [7] 3.31%

CC12CNCC(C)(CNC1)C2O (centres undefined)
inactive: growth inhibition [1] 7.96% | growth inhibition [2] -2.77% | viability increase [3] -0.15% | viability [4] 97.5% | viability [5] 99.8% | inhibition [6] 1.12% | RAM network inhibition [7] 2.1%

Cc1cc(Br)ccc1N1C(=O)CC(=O)NC1=O
inactive: growth inhibition [1] -12.1% | growth inhibition [2] 7.12% | viability increase [3] -0.25% | viability [4] 93.4% | viability [5] 95.3% | inhibition [6] 0.535% | RAM network inhibition [7] 0.67%

CCC(=O)N1CC(=O)Nc2ccc(F)cc2C1c1ccccc1 (centres undefined)
inactive: growth inhibition [1] -9.43% | growth inhibition [2] -11.4% | viability increase [3] -1% | viability [4] 92.2% | viability [5] 90.9% | inhibition [6] 2.25% | RAM network inhibition [7] 3.64%

Nc1ccccc1C(=O)c1ccccc1
inactive: growth inhibition [1] -0.69% | growth inhibition [2] -1.46% | viability increase [3] -1.42% | viability [4] 90.9% | viability [5] 88.7% | inhibition [6] 0.55% | RAM network inhibition [7] 2.5%

CCOC(=O)N(CC)c1ccc(C(O)(C(=O)OCC)C(F)(F)F)cc1 (centres undefined)
inactive: growth inhibition [1] -2.74% | growth inhibition [2] -2.65% | viability increase [3] -0.35% | viability [4] 92.5% | viability [5] 95.3% | inhibition [6] 0.745% | RAM network inhibition [7] 0.46%

O=C1CC(=O)N(c2ccc(Cl)cc2Cl)C(=O)N1
inactive: growth inhibition [1] -10.7% | growth inhibition [2] 11.2% | viability increase [3] 0.06% | viability [4] 93.2% | viability [5] 91.2% | inhibition [6] 0.19% | RAM network inhibition [7] 1.94%

Cc1nc2cc(C(F)(F)F)ccc2n1C1CCN(Cc2nnnn2Cc2cccs2)CC1
inactive: growth inhibition [1] -11.3% | growth inhibition [2] -18.3% | viability increase [3] -6.21% | viability [4] 76.1% | viability [5] 67.6% | inhibition [6] 1.01% | RAM network inhibition [7] -0.01%
